Data set [1] addresses T1, Lysine-specific histone demethylase 1A (Homo sapiens, UniProt O60341). Description: Inhibition of recombinant LSD1 (unknown origin) using H3K4me2 as substrate by fluorescence assay.
Data set [2] deals with T2, MAO-A (Homo sapiens, UniProt P21397).
T2 sequence (P21397 whole entry): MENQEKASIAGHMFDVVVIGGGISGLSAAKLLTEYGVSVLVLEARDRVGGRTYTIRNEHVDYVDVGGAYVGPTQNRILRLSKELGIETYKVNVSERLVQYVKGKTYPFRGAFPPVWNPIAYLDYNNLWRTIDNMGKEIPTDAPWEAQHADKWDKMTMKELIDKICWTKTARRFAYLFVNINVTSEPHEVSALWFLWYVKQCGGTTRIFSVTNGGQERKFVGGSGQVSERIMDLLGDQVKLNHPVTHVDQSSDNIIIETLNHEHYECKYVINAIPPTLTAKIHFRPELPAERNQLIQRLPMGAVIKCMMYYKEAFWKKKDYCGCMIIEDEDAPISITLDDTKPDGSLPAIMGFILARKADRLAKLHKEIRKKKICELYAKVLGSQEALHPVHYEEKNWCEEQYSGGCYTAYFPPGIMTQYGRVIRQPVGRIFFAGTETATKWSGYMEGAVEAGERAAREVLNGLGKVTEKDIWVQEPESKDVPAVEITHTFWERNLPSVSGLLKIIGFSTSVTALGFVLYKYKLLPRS
As to the kind of experiment: Inhibition of MAO-A (unknown origin) at 10 uM relative to control.

For data set [3], the target named is T2, MAO-A. As to the kind of experiment: Inhibition of MAO-A (unknown origin) at 1 uM relative to control.
The target in data set [4] is T3, MAO-B (Homo sapiens, UniProt P27338).
T3 sequence (P27338 whole entry): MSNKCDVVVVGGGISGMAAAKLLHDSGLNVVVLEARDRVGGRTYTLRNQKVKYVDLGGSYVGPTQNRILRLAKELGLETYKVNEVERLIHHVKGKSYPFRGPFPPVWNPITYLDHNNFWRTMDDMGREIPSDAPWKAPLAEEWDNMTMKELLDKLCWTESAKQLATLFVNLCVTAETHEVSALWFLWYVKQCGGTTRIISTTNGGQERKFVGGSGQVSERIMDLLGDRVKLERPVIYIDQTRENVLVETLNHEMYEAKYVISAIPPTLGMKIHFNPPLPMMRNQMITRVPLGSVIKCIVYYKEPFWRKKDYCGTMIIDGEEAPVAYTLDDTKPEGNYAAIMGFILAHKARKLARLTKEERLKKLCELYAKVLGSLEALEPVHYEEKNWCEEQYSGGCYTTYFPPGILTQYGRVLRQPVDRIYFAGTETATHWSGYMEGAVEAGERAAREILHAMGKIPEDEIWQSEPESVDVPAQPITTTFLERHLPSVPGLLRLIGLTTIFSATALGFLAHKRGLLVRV
Description: Inhibition of MAO-B (unknown origin) at 10 uM relative to control.

Data set [5] addresses T3, MAO-B. Description: Inhibition of MAO-B (unknown origin) at 1 uM relative to control.
Data set [6] concerns the target T1, Lysine-specific histone demethylase 1A. Description: Reversible inhibition of recombinant LSD1 (unknown origin) assessed as recovery of enzyme activity at 40 uM measured 1 hr after 80-fold dilution. Summed up:
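Dilution assay: 2.5 µg recombinant LSD1 was preincubated 1 h at 25 °C with 40 µM compound, 1.6 µM GSK2879552 or DMSO. Aliquots were then diluted 80-fold into HRP-coupled assay solution with substrate and compared with undiluted mixtures to assess recovery of LSD1 activity.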

Data set [7] has the same target. Description: Competitive inhibition of recombinant LSD1 (unknown origin) up to 1.25 uM using H3K4me2 as substrate in presence of FAD by Lineweaver-Burk plot analysis.
The target is the same in data set [8]. As to the kind of experiment: Binding affinity to LSD1 in human A549 cells assessed as thermal stability by measuring temperature at 10 uM after 1 hr by thermal shift assay. The class given is cell-based. Summed up: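 CETSA: A549 cells (5 × 10⁵ per sample) were exposed 1 h to 10 µM compound or DMSO, washed in PBS, and resuspended in PBS with protease inhibitor. Samples were heated 3 min at the indicated temperatures (e.g. 46, 49, 52 °C), then freeze-thawed three times in liquid nitrogen. Soluble LSD1 was measured by western blot with a GAPDH control; three independent experiments.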

Data set [9] shares this target. Description: Inhibition of LSD1 in human A549 cells assessed as accumulation of H3K4me1 after 96 hrs by Western blot analysis. The class given is cell-based. The method in brief:
(§1)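 A549 cells were treated with 0, 1 and 6 µM for 96 h, then lysed in RIPA buffer (50 mM Tris-HCl pH 7.5) with protease inhibitors. Lysates went through SDS-PAGE, PVDF transfer and probing for the histone mark, with ECL detection. Bands were quantified against total H3. Run at least three times; mean ± SD.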
On the technique in general: A western blot detects proteins with antibodies after separation by electrophoresis.

For data set [10] the target is unchanged. As to the kind of experiment: Inhibition of LSD1 in human A549 cells assessed as accumulation of H3K4me2 after 96 hrs by Western blot analysis. The class given is cell-based. The method in brief:
as §1

For data set [11] the target is unchanged. As to the kind of experiment: Inhibition of LSD1 in human A549 cells assessed as accumulation of H3K9me1 after 96 hrs by Western blot analysis. The data set is classed as cell-based. The method in brief:
as §1

Data set [12] shares this target. As to the kind of experiment: Inhibition of LSD1 in human A549 cells assessed as accumulation of H3K9me2 after 96 hrs by Western blot analysis. The class given is cell-based. The method in brief:
as §1

Data set [13] has as its system A549. As to the kind of experiment: Antimigratory activity against human A549 cells after 48 hrs by wound healing assay. The data set is classed as functional, cell-based. Summed up: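 Scratch assay: cells seeded at 1 × 10⁴ per well and grown 24 h, then the monolayer was scratched with a pipette tip. Cells were then cultured 48 h in fresh medium with 1% FBS and graded compound concentrations. Wound closure was photographed under an inverted microscope. Run at least three times; mean ± SD.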

Data set [14] deals with A549. As to the kind of experiment: Up regulation of E-cadherin levels in human A549 cells up to 6 uM after 96 hrs by Western blot analysis. The class given is functional, cell-based. The method in brief:
(§2)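 A549 cells treated with 0, 1 or 6 µM for 96 h, harvested with trypsin and lysed in RIPA buffer (pH 7.5) with protease inhibitors. 40 lg protein/lane on SDS-PAGE, transferred to PVDF, probed overnight with specific primary antibodies. ECL detection, quantified against GAPDH loading control. At least three experiments, mean ± SD.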

Data set [15] concerns A549. As to the kind of experiment: Up regulation of claudin-1 levels in human A549 cells up to 6 uM after 96 hrs by Western blot analysis. The class given is functional, cell-based. Summed up:
as §2

The subject of data set [16] is A549. Description: Down regulation of N-cadherin levels in human A549 cells up to 6 uM after 96 hrs by Western blot analysis. The class given is functional, cell-based. Summed up:
as §2

In data set [17] the test system is A549. As to the kind of experiment: Down regulation of slug levels in human A549 cells up to 6 uM after 96 hrs by Western blot analysis. The data set is classed as functional, cell-based. The method in brief:
as §2

Data set [18] concerns A549. As to the kind of experiment: Down regulation of snail levels in human A549 cells up to 6 uM after 96 hrs by Western blot analysis. The class given is functional, cell-based. Summed up: as §2
Data set [19] relates to A549. As to the kind of experiment: Effect on LSD1 expression in human A549 cells up to 6 uM after 96 hrs by Western blot analysis. The class given is functional, cell-based. The method in brief: as §2
Data set [20] deals with T1, Lysine-specific histone demethylase 1A. As to the kind of experiment: Inhibition of H3K4me2 binding to LSD1 in human A549 cells up to 6 uM after 96 hrs by immunoprecipitation assay. The class given is cell-based. Summed up:
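Co-IP: A549 cells were treated with 0 or 6 µM for 96 h, trypsinised, and lysed in IP lysis/wash buffer with protease inhibitors. LSD1 antibody was used as bait, and H3K4me2 bound to LSD1 was detected. Total cell lysate was blotted alongside with a GAPDH loading control.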

The subject of data set [21] is GES1. Description: Cytotoxicity against human GES-1 cells assessed as decrease in cell viability after 96 hrs by MTT assay. The class given is cell-based. The conditions noted are these: GES1, 96 h. The method in brief:
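GES-1 cells were grown in RPMI-1640 with 10% FBS at 37 °C and 5% CO₂. They were seeded at 3 × 10³ per well, left overnight, then given graded concentrations for 4 days (0.1% DMSO vehicle). MTT was added for 4 h at 37 °C, formazan dissolved in DMSO, and A570 read. Viability = (At/As) × 100% against solvent control.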
A general note: Tetrazolium dyes change colour on reduction, which living cells bring about.

For data set [22], the target named is T1, Lysine-specific histone demethylase 1A. Description: Inhibition of LSD1 in human A549 cells assessed as accumulation of H3K9me1 up to 6 uM after 96 hrs by Western blot analysis. The data set is classed as cell-based. Summed up: (§3)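 A549 cells exposed to 0, 1 or 6 µM for 96 h, lysed in RIPA buffer (pH 7.5) with protease inhibitors. Lysates (40 µg/lane) resolved by 10% or 12% SDS-PAGE and immunoblotted for H3K4me1/2 and H3K9me1/2. ECL read-out, quantified against total histone H3 loading control. At least three experiments, mean ± SD.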

Data set [23] has the same target. Particulars: 1.6 uM.
Data set [24] has the same target. Description: Inhibition of LSD1 in human A549 cells assessed as accumulation of H3K4me1 up to 6 uM after 96 hrs by Western blot analysis. The class given is cell-based. The method in brief: as §3
For data set [25] the target is unchanged. Description: Inhibition of LSD1 in human A549 cells assessed as accumulation of H3K4me2 up to 6 uM after 96 hrs by Western blot analysis. The class given is cell-based. Summed up: as §3
Data set [26] has the same target. Description: Inhibition of LSD1 in human A549 cells assessed as accumulation of H3K9me2 up to 6 uM after 96 hrs by Western blot analysis. The class given is cell-based. Summed up: as §3
The test system of data set [27] is A549. Description: Antimigratory activity against human A549 cells at 6 uM after 48 hrs by wound healing assay. The data set is classed as functional, cell-based. The method in brief:
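Scratch wound assay in A549 monolayers: cells seeded at 1 × 10⁴ per well, incubated 24 h, then scratched with a pipette tip. Cultured 48 h in fresh medium with 1% FBS and varying compound concentrations, then photographed under an inverted microscope. At least three independent experiments, mean ± SD.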

pIC50: −log10 of the molar value. Activity calls are given as the source filed them. The calls are words filed in the database; no cut-off is given here.

With `Cc1cc(N(C)CCN(C)C)n2nc(SCc3ccccc3)nc2n1`, in data set [1], the negative-log IC50 (pIC50) is under 4.30.
Consider `Cc1cc(NN)n2nc(SCc3ccccc3)nc2n1`, for which the negative-log IC50 (pIC50) in [1] was 6.05; in data set [21], under 4.30. Besides, the values for the inhibition at 10 µM in data set [2] and in data set [4] were 36% and 43%, respectively. Also, the inhibition at 1 µM in [3] worked out at 21%; in data set [5], 15%. Moreover, the inhibition entry in data set [6], in [7] and in [20] was “Active” in each case. Further, the T in data set [8] amounted to 52 °C. Besides, the inhibition entry in [9], in [10], in [11] and in [12] was “Dose-dependent effect” in each case. Also, in [13], the Activity entry is “Dose-dependent effect”. Further, the outcome in data set [14], in data set [15], in [16], in data set [17] and in data set [18] was Active. Besides, the result in data set [19] was inactive.
Consider `Cc1cc(NN)n2ncnc2n1`, for which the negative-log IC50 (pIC50) in data set [1] is under 4.30. For the same molecule, the outcome in data set [8] was inactive. For the same molecule, the inhibition result in data set [9], in [10], in data set [11], in data set [12] and in data set [22] was “inactive” each time.
Turning to `NNc1cc(-c2ccccc2)nc2nc(SCc3ccccc3)nn12`, the pIC50 in data set [1] is under 4.30.
On the same count and under the same terms, the result for `CNCCN(C)c1cc(C)nc2nc(SCc3ccccc3)nn12` reads under 4.30.
`O=C(O)c1ccc(CN2CCC(CN[C@@H]3C[C@H]3c3ccccc3)CC2)cc1`: the inhibition result in [23] is “Active”.
In the case of `Cc1cc(NN)n2nc(SCc3cccc4ccccc34)nc2n1`, the pIC50 in data set [1] was under 4.30.
On to `c1ccc([C@@H]2C[C@H]2NC2CCNCC2)cc1` (racemic), for which the inhibition result in data set [9], in [10] and in data set [12] was “Dose-dependent effect” throughout. Also, the inhibition entry in [24], in data set [25], in [26] and in data set [27] was “Active” in each case. In data set [22], the inhibition result is “inactive”. The result in data set [14], in data set [15], in data set [16], in [17] and in data set [18] was Active. In addition, in data set [19], the outcome was inactive.
As for `Cc1cc(N2CCCC(NC(=O)OC(C)(C)C)C2)n2nc(SCc3ccccc3)nc2n1` (stereo not drawn), the negative logarithm of the IC50 (pIC50) in data set [1] is under 4.30.
Still for that read-out and setting: the result for `C/C(=N\NC(=O)c1cccc(S(=O)(=O)N2CCOCC2)c1)c1cc(Cl)ccc1O` reads 7.61.
The same measure, in the same setting: the result for `Cc1cc(N2CCCC(N)C2)n2nc(SCc3ccccc3)nc2n1` (stereo not drawn) reads under 4.30.
On the same count and under the same terms, in the case of `Cc1cc(NCCN)n2nc(SCc3ccccc3)nc2n1` it was under 4.30.
As to `Cc1cc(NCCOCCOCCN)n2nc(SCc3ccccc3)nc2n1`, the pIC50 in data set [1] was under 4.30.
Still for that read-out and setting: the result for `Cc1cc(N)n2nc(SCc3ccccc3)nc2n1` reads under 4.30.

As usually defined, the pIC50 is −log10 of the IC50, conventionally taken in molar units. As a reminder, the inhibition is how much of the control response was suppressed.
